# Where two headings read alike, the source gives them in different places.
# Experiments:
# P. falciparum DHODH = P. falciparum DHODH (Plasmodium falciparum, UniProt Q08210); assay: DHODH inhibition, DCIP-based spectrophotometric steady-state assay; format: biochemical
# P. vivax DHODH = P. vivax DHODH (Plasmodium vivax, UniProt A5K1N1); assay: DHODH inhibition, DCIP-based assay; format: biochemical
# Rabbit DHODH = Rabbit DHODH (Oryctolagus cuniculus, UniProt G1SWF3); assay: DHODH inhibition, DCIP-based assay; format: biochemical
# Chain of Rabbit DHODH (G1SWF3 1-395): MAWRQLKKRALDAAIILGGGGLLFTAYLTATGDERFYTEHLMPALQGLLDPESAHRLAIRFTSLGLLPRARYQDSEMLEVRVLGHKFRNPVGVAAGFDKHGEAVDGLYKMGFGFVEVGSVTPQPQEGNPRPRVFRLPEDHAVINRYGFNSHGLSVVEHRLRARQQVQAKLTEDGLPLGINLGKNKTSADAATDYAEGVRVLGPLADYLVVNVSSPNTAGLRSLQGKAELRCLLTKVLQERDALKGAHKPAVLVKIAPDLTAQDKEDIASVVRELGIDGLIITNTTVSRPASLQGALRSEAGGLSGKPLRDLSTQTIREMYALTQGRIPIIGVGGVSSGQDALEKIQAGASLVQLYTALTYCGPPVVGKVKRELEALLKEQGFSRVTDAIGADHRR
# Minipig DHODH = Minipig DHODH (Sus scrofa, UniProt F1S3B0); assay: DHODH inhibition, DCIP-based assay; format: biochemical
# Chain of Minipig DHODH (F1S3B0 1-395): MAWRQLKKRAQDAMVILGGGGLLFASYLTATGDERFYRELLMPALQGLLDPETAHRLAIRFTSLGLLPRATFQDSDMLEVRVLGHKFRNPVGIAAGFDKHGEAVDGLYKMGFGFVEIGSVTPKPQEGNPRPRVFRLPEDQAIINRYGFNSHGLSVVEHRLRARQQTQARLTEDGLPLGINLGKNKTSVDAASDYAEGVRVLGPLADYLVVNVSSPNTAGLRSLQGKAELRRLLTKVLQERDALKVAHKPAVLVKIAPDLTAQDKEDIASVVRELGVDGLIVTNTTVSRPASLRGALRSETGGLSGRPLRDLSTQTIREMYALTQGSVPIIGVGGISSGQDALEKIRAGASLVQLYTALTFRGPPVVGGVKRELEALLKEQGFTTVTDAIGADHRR
# physchem = format: physicochemical
# [1] = kinetic solubility in pH 6.5 buffer; format: physicochemical; conditions: aqueous buffer pH 6.5, pH 6.5
# [2] = solubility by equilibration in physiologically-relevant media; format: physicochemical
# [3] = metabolic stability in liver microsomes; format: in vitro ADME; conditions: human
# [4] = metabolic stability in liver microsomes; format: in vitro ADME; conditions: dog
# [5] = metabolic stability in liver microsomes; format: in vitro ADME; conditions: rat
# [6] = incubation in cryopreserved hepatocytes; format: in vitro ADME, human; conditions: 10 μM over 120 minutes
# Method in brief: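 Human cryopreserved hepatocytes at 1 × 10^6 cells/mL were incubated with test compound at 10 μM. Metabolites were assigned by accurate mass measurement.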
# [7] = system: D10w/yDHODH P. falciparum cell line; assay: growth inhibition of transgenic P. falciparum expressing yeast DHODH; format: cell-based
# Method in brief: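 D10 parasites transfected with yeast DHODH were grown in human erythrocytes in RPMI 1640 with 0.5% Albumax II. EC50 came from a 72 h dose–response growth assay read by SYBR Green DNA fluorescence.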
# [8] = system: P. falciparum Dd2 isolates selected for resistance to DSM265; assay: activity on DSM265-selected resistant lines; format: cell-based; conditions: G181C PfDHODH mutant line and 3-fold DHODH gene amplification line
# [9] = cytotoxicity against a human cell line; format: cell-based; conditions: human, HepG2 cells
# Human HepG2 cells = assay: cytotoxicity against a human cell line; format: cell-based
# [10] = system: P. cynomolgi large and small forms; assay: P. cynomolgi liver stage assay in primary rhesus monkey hepatocytes; format: cell-based; conditions: concentrations at or below 10 μM; human serum-based media
# [11] = system: P. falciparum 3D7A parasites; assay: in vitro kill rate; format: cell-based; conditions: for EC50: Plasmodium falciparum, 3D7, 48 h
# [12] = system: P. falciparum field isolates; assay: P. falciparum clinical isolates; format: cell-based; conditions: Plasmodium falciparum, 72 h, read-out: unbound EC50
# P. vivax field isolates = assay: ex vivo 48 h schizont maturation assay; format: cell-based
# Method in brief: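 Field isolates came from patients at malaria clinics in Timika, Papua, Indonesia, and were tested in a 48 h schizont maturation assay adapted from the WHO microtest at 2% hematocrit. P. falciparum was run in RPMI 1640 with 10% AB+ human serum. P. vivax was run in McCoy's 5A with 20% AB+ human serum.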
# [13] = P. falciparum SCID mouse efficacy model; format: in vivo; conditions: NOD-scid IL-2Rγnull (NSG), mouse, blood, oral
# [14] = system: P. falciparum Pf3D7^0087/N9; assay: P. falciparum SCID mouse efficacy model; format: in vivo
# Caco-2 cell monolayers = assay: Caco-2 cell permeability; format: in vitro ADME; conditions: both directions
# CYP2D6 = CYP2D6 (Homo sapiens, UniProt P10635); assay: reversible cytochrome P450 inhibition; format: in vitro ADME
# Chain of CYP2D6 (P10635 whole entry, canonical isoform): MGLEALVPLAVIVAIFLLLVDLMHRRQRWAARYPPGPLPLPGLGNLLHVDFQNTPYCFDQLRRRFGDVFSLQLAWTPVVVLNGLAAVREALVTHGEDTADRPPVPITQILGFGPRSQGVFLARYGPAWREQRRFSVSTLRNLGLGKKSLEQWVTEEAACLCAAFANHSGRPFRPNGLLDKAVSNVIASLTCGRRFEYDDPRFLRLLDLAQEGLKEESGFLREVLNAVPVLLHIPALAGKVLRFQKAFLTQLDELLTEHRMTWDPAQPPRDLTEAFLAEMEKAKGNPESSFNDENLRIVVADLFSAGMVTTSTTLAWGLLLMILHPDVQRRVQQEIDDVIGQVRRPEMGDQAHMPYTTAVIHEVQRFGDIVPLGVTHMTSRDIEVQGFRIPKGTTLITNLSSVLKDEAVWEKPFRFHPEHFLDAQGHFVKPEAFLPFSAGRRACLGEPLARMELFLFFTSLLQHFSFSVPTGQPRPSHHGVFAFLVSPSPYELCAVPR
# Method in brief: (§1)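 Reversible inhibition of human CYP isoforms tested with isoform-specific probe substrates. Time-dependent (mechanism-based) inhibition was also assessed.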
# [15] = system: CYP isoforms (all isoforms tested); assay: cytochrome P450 inhibition, other isoforms and time-dependent inhibition; format: in vitro ADME
# Method in brief: as §1
# CYP isoforms = assay: as above; format: in vitro ADME; conditions: 20 μM
# Method in brief: as §1
# [16] = pharmacokinetics after IV and oral dosing; format: in vivo, mice
# Method in brief: (§2)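 Single IV and oral doses were given. Mice and rats received about 2 mg/kg IV and 5–50 mg/kg orally, with blood sampled over 30–48 h from 2 mice per time point or 2 rats. Dogs received 1 mg/kg by each route (n=3). Plasma was separated by centrifugation and assayed by LC/MS, and parameters were derived non-compartmentally.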
# [17] = pharmacokinetics after IV and oral dosing; format: in vivo, rats
# Method in brief: as §2
# [18] = pharmacokinetics after IV and oral dosing; format: in vivo, dogs; conditions: dog, plasma, 1 mg/kg
# Method in brief: as §2
# Ca_1.2 channel = Ca_1.2 channel (Homo sapiens, UniProt Q13936); assay: Ca_1.2 channel assay; format: cell-based
# Method in brief: (§3)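 Channel activity measured by IonWorks automated patch-clamp electrophysiology at a contract lab.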
# Na_V1.5 channel = Na_V1.5 channel (Homo sapiens, UniProt Q14524); assay: Na_V1.5 channel assay; format: cell-based
# Chain of Na_V1.5 channel (Q14524 whole entry): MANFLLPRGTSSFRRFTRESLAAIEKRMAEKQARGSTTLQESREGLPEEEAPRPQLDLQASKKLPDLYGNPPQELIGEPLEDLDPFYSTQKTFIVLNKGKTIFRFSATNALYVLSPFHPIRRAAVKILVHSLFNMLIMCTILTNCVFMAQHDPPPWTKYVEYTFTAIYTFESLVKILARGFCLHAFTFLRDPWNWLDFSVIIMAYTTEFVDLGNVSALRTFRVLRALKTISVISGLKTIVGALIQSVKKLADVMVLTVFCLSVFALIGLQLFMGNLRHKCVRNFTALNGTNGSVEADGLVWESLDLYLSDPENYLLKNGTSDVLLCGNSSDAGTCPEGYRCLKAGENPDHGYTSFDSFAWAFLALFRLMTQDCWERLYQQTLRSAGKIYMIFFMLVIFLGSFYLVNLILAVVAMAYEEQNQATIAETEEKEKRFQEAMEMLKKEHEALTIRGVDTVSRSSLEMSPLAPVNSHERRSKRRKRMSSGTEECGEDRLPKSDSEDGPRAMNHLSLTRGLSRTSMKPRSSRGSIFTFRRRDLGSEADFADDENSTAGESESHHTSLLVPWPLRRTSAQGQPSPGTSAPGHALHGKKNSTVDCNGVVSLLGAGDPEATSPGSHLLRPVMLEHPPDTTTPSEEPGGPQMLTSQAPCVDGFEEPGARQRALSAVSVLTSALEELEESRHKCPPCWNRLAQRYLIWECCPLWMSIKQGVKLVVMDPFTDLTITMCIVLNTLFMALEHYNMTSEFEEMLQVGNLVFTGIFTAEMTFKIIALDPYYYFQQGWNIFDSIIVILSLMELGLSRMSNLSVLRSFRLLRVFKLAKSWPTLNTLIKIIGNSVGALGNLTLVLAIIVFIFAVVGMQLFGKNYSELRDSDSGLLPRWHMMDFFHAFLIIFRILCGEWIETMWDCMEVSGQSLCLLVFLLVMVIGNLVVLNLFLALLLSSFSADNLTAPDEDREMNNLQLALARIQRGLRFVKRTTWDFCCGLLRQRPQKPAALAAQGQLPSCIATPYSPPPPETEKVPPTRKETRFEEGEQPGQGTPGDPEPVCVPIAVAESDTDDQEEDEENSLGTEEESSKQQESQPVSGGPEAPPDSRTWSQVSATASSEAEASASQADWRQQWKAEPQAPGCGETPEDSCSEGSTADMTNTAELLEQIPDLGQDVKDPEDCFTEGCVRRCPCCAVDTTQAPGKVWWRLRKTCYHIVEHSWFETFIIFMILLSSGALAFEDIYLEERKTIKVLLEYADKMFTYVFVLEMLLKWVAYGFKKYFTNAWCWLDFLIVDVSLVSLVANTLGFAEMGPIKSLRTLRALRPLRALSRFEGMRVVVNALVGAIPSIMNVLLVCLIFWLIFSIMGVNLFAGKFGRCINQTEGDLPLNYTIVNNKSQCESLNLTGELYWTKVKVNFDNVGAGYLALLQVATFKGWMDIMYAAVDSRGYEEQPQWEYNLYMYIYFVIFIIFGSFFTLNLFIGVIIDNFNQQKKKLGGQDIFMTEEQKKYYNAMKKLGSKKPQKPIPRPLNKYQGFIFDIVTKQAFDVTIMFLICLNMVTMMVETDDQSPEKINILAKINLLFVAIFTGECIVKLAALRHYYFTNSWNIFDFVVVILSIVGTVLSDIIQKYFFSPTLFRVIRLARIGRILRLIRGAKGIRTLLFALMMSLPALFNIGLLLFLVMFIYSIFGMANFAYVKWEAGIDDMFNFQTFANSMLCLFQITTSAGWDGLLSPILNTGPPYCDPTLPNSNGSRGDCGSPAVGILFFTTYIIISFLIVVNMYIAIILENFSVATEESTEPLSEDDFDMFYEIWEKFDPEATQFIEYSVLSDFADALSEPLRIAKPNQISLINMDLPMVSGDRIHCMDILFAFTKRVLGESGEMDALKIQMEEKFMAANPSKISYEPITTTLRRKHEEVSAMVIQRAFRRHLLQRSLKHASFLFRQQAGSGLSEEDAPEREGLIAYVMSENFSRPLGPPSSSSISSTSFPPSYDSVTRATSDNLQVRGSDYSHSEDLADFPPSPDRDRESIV
# Method in brief: as §3
# [19] = system: set of 100 human channels and enzymes; assay: CEREP diversity panel; conditions: 10 μM ([…])
# Ames tester strains = assay: GLP Ames 5 strain test; conditions: with and without metabolic activation
# [20] = stability in plasma and blood; format: in vitro ADME; conditions: plasma 37°C over 5 h; blood over 4 h
# Chain of P. vivax DHODH (A5K1N1 160-572): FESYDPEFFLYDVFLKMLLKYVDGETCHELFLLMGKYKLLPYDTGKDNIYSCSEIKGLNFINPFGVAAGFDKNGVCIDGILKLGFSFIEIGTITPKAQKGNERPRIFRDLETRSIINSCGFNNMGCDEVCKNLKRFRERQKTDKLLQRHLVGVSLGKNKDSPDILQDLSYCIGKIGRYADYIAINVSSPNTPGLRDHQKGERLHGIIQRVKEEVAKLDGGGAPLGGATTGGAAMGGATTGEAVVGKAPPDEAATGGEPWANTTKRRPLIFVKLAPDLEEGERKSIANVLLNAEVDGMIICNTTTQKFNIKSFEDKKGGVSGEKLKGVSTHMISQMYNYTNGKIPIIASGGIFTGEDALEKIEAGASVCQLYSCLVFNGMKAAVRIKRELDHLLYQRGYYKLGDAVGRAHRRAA
# Chain of P. falciparum DHODH (Q08210 158-569 limits assumed): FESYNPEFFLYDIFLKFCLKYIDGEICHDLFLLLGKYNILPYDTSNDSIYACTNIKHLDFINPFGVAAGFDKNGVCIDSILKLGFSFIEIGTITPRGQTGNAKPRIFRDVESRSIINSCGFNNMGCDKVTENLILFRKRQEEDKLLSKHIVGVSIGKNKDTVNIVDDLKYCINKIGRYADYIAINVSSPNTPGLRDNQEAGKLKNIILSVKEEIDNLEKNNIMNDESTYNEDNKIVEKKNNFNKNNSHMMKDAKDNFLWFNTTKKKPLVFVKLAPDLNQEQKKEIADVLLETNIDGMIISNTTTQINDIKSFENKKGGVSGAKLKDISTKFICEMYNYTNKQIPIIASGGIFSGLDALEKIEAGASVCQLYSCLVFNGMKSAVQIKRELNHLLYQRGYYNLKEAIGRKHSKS
smiles,measurement,setting,value
"Cc1cc(Nc2ccc(C(F)(F)F)nc2)n2nc(C(C)(F)F)nc2n1 [DSM421, 2-(1,1-Difluoroethyl)-5-methyl-N-(6-(trifluoromethyl)pyridin-3-yl)-[1,2,4]triazolo[1,5-a]pyrimidin-7-amine]",IC50,P. falciparum DHODH,53 nM
same,IC50,P. vivax DHODH,94 nM
same,fold lower activity (higher IC50) on P. vivax DHODH than PfDHODH,P. vivax DHODH,2 fold
same,IC50,Rabbit DHODH,> 100000 nM
same,IC50,Minipig DHODH,> 100000 nM
same,logD,"physchem; pH 7.4, measured Log D7.4, text (Table S6)",2.36
same,measured Log D7.4,physchem; text (Table S6),2.4
same,solubility kinetic,[1],> 100 µg/mL
same,fold more soluble than DSM265,[2],6-80 fold
same,microsomal CLint at 1 μM,[3],< 7 µL/min/mg
same,microsomal CLint at 1 μM,[4],< 7 µL/min/mg
same,microsomal CLint at 1 μM,[5],< 7 µL/min/mg
same,degradation in human hepatocyte incubations,[6],minimal degradation
same,inhibition of D10w/yDHODH line,[7],did not inhibit this line
same,EC50,[7]; read-out: EC50 on D10 cells transfected with yeast DHODH,> 10000 nM
same,cross resistance on DSM265-resistant Dd2 lines,[8],shares cross resistance with DSM265
same,EC50,[9],> 50000 nM
same,selectivity window HepG2 over activity against P. falciparum,Human HepG2 cells,600-5000 fold
same,"radical cure activity, liver stage",[10],did not show radical cure activity
same,lag time before killing began,[11]; 10xEC50,48 h
same,EC50,"[11]; read-out: EC50, 48 h growth assay (PRR)",43 nM
same,EC50,[11]; read-out: unbound EC50,22 nM
same,EC50,[12],12 nM
same,sensitivity of P. vivax versus P. falciparum field isolates,P. vivax field isolates,equivalent activity towards both species
same,AUC(0-t),[13]; 2.6 mg/kg/day,12900 ng·h/mL
same,AUC(0-t),[13]; 5 mg/kg/day,30800 ng·h/mL
same,tolerability,"[14]; SCID mice, oral QD 4 days",well tolerated and no adverse reactions were noted
same,Cav at ED90,[14]; blood,0.53 µg/mL
same,Cmin at 5 mg/kg/day,[14]; blood,330 ng/mL
same,Cmin at ED90,[14]; blood,0.1 µg/mL
same,ED90 24 h after the last dose,[14]; oral QD for 4 days,2.6 mg/kg/day
same,dose giving maximum parasite killing,[14]; oral QD for 4 days,≥ 5 mg/kg/day
same,permeability across Caco-2 cell monolayers,Caco-2 cell monolayers,high in both directions with no evidence for significant efflux
same,inhibition at 20 µM,CYP2D6,45%
same,IC50,[15],> 20000 nM
same,inhibition of the other CYP isoforms,CYP isoforms,no measurable inhibition
same,fold increase of plasma AUC,"[16]; mice, oral, for a 9-fold increase in dose",13 fold
same,half-life,"[16]; mouse, plasma",~2 h
same,Vd,"[16]; mouse, plasma, iv, 2 mg/kg",0.9 L/kg
same,clearance,"[16]; mouse, plasma, iv, 2 mg/kg",5.1 mL/min/kg
same,Tmax,"[16]; mouse, plasma, po",1 to 2 h
same,bioavailability,"[16]; mouse, plasma, po",> 100%
same,half-life,"[17]; rat, plasma",~5 h
same,Vd,"[17]; rat, plasma, iv, 2 mg/kg",0.8 L/kg
same,clearance,"[17]; rat, plasma, iv, 2 mg/kg",2.4 mL/min/kg
same,Tmax,"[17]; rat, plasma, po",1.8 to 7.5 h
same,bioavailability,"[17]; rat, plasma, po, 4.3 mg/kg",~80%
same,fold increase of plasma AUC,"[17]; rats, oral 4.3 to 53.7 mg/kg, for a 12-fold increase in dose",31 fold
same,half-life,[18],15 to 18 h
same,CLint scaled,[18]; intravenous,4.5 mL/min/kg
same,Vd,[18]; iv,0.8 L/kg
same,clearance,[18]; iv,0.5 mL/min/kg
same,Tmax,[18]; po,4 h
same,bioavailability,[18]; po,~100%
same,activity on Ca_1.2 channel,Ca_1.2 channel,no activity
same,activity on Na_V1.5 channel,Na_V1.5 channel,no activity
same,inhibition in CEREP diversity panel,[19],no significant inhibition
same,GLP Ames 5 strain test result,Ames tester strains,no obvious cytotoxicity in any tester strain at any tested dose level
same,stability in plasma and blood,[20],stable

# — paper PMC5148661 (ACS infectious diseases, 2016)
